Measurements taken from ChEMBL document CHEMBL4270554, “Discovery of the cancer cell selective dual acting anti-cancer agent (Z)-2-(1H-indol-3-yl)-3-(isoquinolin-5-yl)acrylonitrile (A131)” (Eur J Med Chem, 2018).

What was measured:
hTERT-BJ [1] = assay: Induction of autophagy in human hTERT-BJ cells transformed with hTert, small t, shRNAs against p53 and pRb and H-RasV12-ER assessed as increase in LC3-2 to LC3-1 ratio at 5 uM after 24 hrs by immunoblot analysis relative to control; type: functional
Method in brief: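 Fully transformed BJ fibroblasts (hTert, small t, shRNAs to p53 and pRb, H-RasV12-ER) grown at 37 °C, 5% CO2 in 10% FBS medium; treated 24 h at 5 μM. Triton lysis, 14% SDS-PAGE, LC3 immunoblot; LC3-II/LC3-I band ratio relative to DMSO-treated control, under 2-fold induction deemed insignificant.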

hTERT-BJ [2] = assay: Inhibition of mitotic progression in human hTERT-BJ cells transformed with hTert, small t, shRNAs against p53 and pRb and H-RasV12-ER assessed as increase in phosphorylated histone H3 (Ser10) level at 5 uM after 24 hrs by immunoblot analysis relative to control; type: functional
Method in brief: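 Fully transformed BJ fibroblasts (hTert, small t, shRNAs to p53 and pRb, H-RasV12-ER) treated 24 h at 5 μM. Immunoblot protocol as for HeLa. pH3 (Ser10) band intensity expressed as fold of DMSO control; under 2-fold counted as insignificant.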

Row | SMILES | fold change (FC) (hTERT-BJ [1]) | fold change (FC) (hTERT-BJ [2])
1 | N#C/C(=C\c1cccnc1)c1c[nH]c2ccccc12 | 1.1 | 1.2
2 | N#C/C(=C\c1cccc2cnccc12)c1c[nH]c2ccc(F)cc12 | 0.5 | 0.9
3 | N#C/C(=C\c1cccc2cnccc12)c1c[nH]c2ncccc12 | 1.4 | 1.8
4 | N#C/C(=C\c1cccc2cnccc12)c1c[nH]c2cc(CN3CCCC3)ccc12 | 5.7 | 1.1
5 | N#C/C(=C\c1cccc2cnccc12)c1c[nH]c2c(Br)cccc12 | 2.2 | 1.4
6 | N#C/C(=C\c1cccc2ccncc12)c1c[nH]c2ccccc12 | 0.7 | 1.5
7 | N#CC(Cc1cccc2cnccc12)c1c[nH]c2ccccc12 (stereo not given) | 0.3 | 1.2
8 | N#C/C(=C\c1cccc2cnccc12)c1c[nH]c2ccc(OCCC3OCCO3)cc12 | 0.7 | 1
9 | N#C/C(=C\c1cccc2cnccc12)c1n[nH]c2ccccc12 | 2 | 1.4
10 | N#C/C(=C\c1cccc2cnccc12)c1c[nH]c2c(CN3CCCC3)cccc12 | 3.7 | 0.8
11 | NC(=O)/C(=C\c1cccc2cnccc12)c1c[nH]c2ccccc12 | 0.6 | 1.3
12 | COc1ccc2c(/C(C#N)=C/c3cccc4cnccc34)c[nH]c2c1 | 2.6 | 4.3
13 | N#C/C(=C\c1cccc2cnccc12)c1c[nH]c2cc(Br)ccc12 | 0.7 | 1.6
14 | Cc1[nH]c2ccccc2c1/C(C#N)=C/c1cccc2cnccc12 | 0.7 | 1.1
15 | O=C(Nc1cccc2cnccc12)c1c[nH]c2ccccc12 | 0.4 | 1.4
16 | N#C/C(=C\c1cccc2cccnc12)c1c[nH]c2ccccc12 | 0.6 | 1.3
17 | N#C/C(=C\c1cccc2cnccc12)c1c[nH]c2ccc([N+](=O)[O-])cc12 | 0.6 | 0.9
18 | N#C/C(=C\c1cncc2cnccc12)c1c[nH]c2ccccc12 | 1 | 1.4
19 | CC(=O)Nc1ccc2[nH]cc(/C(C#N)=C/c3cccc4cnccc34)c2c1 | 0.5 | 1.2
20 | Cn1cc(/C(C#N)=C/c2cccc3cnccc23)c2ccccc21 | 1.6 | 1.1
21 | N#C/C(=C\c1ccnc2ccccc12)c1c[nH]c2ccccc12 | 0.4 | 1.4
22 | N#C/C(=C\c1cccc2cnccc12)c1c[nH]c2cccc(Br)c12 | 0.5 | 1.1
23 | N#C/C(=C\c1cccc2cnccc12)c1c[nH]c2ccc(Cl)cc12 | 2 | 1.4
24 | COc1cccc2c(/C(C#N)=C/c3cccc4cnccc34)c[nH]c12 | 2.7 | 3.9
25 | N#C/C(=C\c1cccc2cnccc12)c1c[nH]c2ccc(CN3CCCC3)cc12 | 3.3 | 1
